Test results reported in ChEMBL document CHEMBL1255332, “Isobolographic analysis of pharmacodynamic interactions between antifungal agents and ciprofloxacin against Candida albicans and Aspergillus fumigatus” (Antimicrob Agents Chemother, 2008).
Converted amounts (≈) assume the structure as drawn.

Experiments:
Assay type in all cases: functional, organism-based
Candida albicans [1] = test: Antifungal activity against Candida albicans CA362 by spectrophotometry
How it was run: (§1)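 Clinical C. albicans blastoconidia came from 1- to 2-day Sabouraud cultures, with a final inoculum of 5 × 10^2 to 2.5 × 10^3 CFU/ml in RPMI 1640 buffered to pH 7 with 0.165 M MOPS. Incubation was 37°C for 24 h. A405 was corrected against a conidium-free plate and expressed as % of drug-free control, and an Emax model was fitted for EC50. Three replicates.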

Aspergillus fumigatus [2] = test: Antifungal activity against Aspergillus fumigatus AF2025 spectrophotometry
How it was run: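 Conidia from 5–7-day Sabouraud agar cultures were adjusted to 80–82% transmittance at 530 nm, giving a final 0.4 × 10^4 to 5 × 10^4 CFU/ml in RPMI 1640 buffered at pH 7 with 0.165 M MOPS. They were tested in a checkerboard alone or with ciprofloxacin for 24 h at 37°C. A405 was converted to % of drug-free growth after background subtraction, an Emax model was fitted, and each test was run in triplicate.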

Candida albicans [3] = test: Antifungal activity against Candida albicans CA5685 by spectrophotometry; how it was run: as §1
Aspergillus fumigatus [4] = test: Antifungal activity against Aspergillus fumigatus AF2350 by spectrophotometry
How it was run: (§2)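 Clinical A. fumigatus conidia were harvested from 5- to 7-day Sabouraud cultures, with a final inoculum of 0.4 × 10^4 to 5 × 10^4 CFU/ml in RPMI 1640 (0.165 M MOPS, pH 7). Incubation was 37°C for 24 h. Growth at 405 nm, background-subtracted, was expressed as % of drug-free control, and an Emax model was fitted to give EC50. Three replicates.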

Candida albicans [5] = test: Antifungal activity against Candida albicans CA8621 by spectrophotometry; how it was run: as §1
Aspergillus fumigatus [6] = test: Antifungal activity against Aspergillus fumigatus AF4215 spectrophotometry; how it was run: as §2

Compound: C[C@@H]1[C@H](O)[C@@H](C)/C=C/C=C/C=C/C=C/C=C/C=C/C=C/[C@H](O[C@@H]2O[C@H](C)[C@@H](O)[C@H](N)[C@@H]2O)C[C@@H]2O[C@](O)(C[C@@H](O)C[C@@H](O)[C@H](O)CC[C@@H](O)C[C@@H](O)CC(=O)O[C@H]1C)C[C@H](O)[C@H]2C(=O)O [AMPHOTERICIN B]
- EC50 (Candida albicans [1]): 0.25 mg/L (≈ 0.271 µM)
- MIC (Candida albicans [1]): 0.125 mg/L (≈ 0.135 µM)
- EC50 (Aspergillus fumigatus [2]): 0.5 mg/L (≈ 0.541 µM)
- MIC (Aspergillus fumigatus [2]): 0.5 mg/L (≈ 0.541 µM)

Compound: CC[C@H](C)C[C@H](C)CCCCCCCCC(=O)N[C@H]1C[C@@H](O)[C@@H](NCCN)NC(=O)[C@@H]2[C@@H](O)CCN2C(=O)[C@H]([C@H](O)CCN)NC(=O)[C@H]([C@H](O)[C@@H](O)c2ccc(O)cc2)NC(=O)[C@@H]2C[C@@H](O)CN2C(=O)[C@H]([C@@H](C)O)NC1=O [CASPOFUNGIN]
- EC50 (Candida albicans [3]): 0.59 mg/L (≈ 0.54 µM)
- MIC (Candida albicans [3]): 1 mg/L (≈ 0.915 µM)
- EC50 (Aspergillus fumigatus [4]): 28.8 mg/L (≈ 26.3 µM)
- MIC (Aspergillus fumigatus [4]): 128 mg/L (≈ 117 µM)

Compound: OC(Cn1cncn1)(Cn1cncn1)c1ccc(F)cc1F [FLUCONAZOLE]
- EC50 (Candida albicans [5]): 0.09 mg/L (≈ 0.294 µM)
- MIC (Candida albicans [5]): 0.125 mg/L (≈ 0.408 µM)
- EC50 (Aspergillus fumigatus [6]): 0.18 mg/L (≈ 0.588 µM)
- MIC (Aspergillus fumigatus [6]): 0.5 mg/L (≈ 1.63 µM)
